Results taken from ChEMBL document CHEMBL2169806, “Design, synthesis, and pharmacological evaluation of N-acylhydrazones and novel conformationally constrained compounds as selective and potent orally active phosphodiesterase-4 inhibitors” (J Med Chem, 2012).

Legend:
Bos taurus [1] = species: Bos taurus; experiment: Inhibition of bovine PDE4 using [3H]cAMP as substrate at 10 uM
How it was run: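 Enzyme was PDE4 isolated from the media layer of bovine aorta, run in the two-step activity assay at 1 μM cAMP.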

[2] = molecular target: 3',5'-cyclic-AMP phosphodiesterase 4C (Homo sapiens, UniProt Q08493); experiment: Inhibition of human recombinant PDE4C
Chain of 3',5'-cyclic-AMP phosphodiesterase 4C (Q08493 whole entry): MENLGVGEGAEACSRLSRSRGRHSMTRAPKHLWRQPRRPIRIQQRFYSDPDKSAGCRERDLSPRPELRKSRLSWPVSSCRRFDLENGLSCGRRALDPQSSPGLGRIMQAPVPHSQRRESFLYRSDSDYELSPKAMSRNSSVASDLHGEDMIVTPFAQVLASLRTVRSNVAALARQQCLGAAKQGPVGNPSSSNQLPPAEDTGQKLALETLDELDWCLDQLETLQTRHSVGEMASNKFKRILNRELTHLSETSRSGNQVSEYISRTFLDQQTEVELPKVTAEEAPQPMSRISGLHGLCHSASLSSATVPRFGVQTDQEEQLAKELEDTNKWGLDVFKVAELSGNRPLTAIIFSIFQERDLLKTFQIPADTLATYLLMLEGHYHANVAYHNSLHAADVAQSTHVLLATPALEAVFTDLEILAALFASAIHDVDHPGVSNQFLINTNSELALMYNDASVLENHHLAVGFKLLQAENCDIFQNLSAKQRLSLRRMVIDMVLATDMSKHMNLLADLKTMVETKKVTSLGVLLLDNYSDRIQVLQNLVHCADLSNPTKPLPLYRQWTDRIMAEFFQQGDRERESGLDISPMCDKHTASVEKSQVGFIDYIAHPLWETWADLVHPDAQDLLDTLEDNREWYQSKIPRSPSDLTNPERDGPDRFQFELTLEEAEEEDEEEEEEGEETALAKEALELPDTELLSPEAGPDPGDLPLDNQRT

[3] = molecular target: 3',5'-cyclic-AMP phosphodiesterase 4B (Homo sapiens, UniProt Q07343); experiment: Inhibition of human recombinant PDE4B
Chain of 3',5'-cyclic-AMP phosphodiesterase 4B (Q07343 whole entry): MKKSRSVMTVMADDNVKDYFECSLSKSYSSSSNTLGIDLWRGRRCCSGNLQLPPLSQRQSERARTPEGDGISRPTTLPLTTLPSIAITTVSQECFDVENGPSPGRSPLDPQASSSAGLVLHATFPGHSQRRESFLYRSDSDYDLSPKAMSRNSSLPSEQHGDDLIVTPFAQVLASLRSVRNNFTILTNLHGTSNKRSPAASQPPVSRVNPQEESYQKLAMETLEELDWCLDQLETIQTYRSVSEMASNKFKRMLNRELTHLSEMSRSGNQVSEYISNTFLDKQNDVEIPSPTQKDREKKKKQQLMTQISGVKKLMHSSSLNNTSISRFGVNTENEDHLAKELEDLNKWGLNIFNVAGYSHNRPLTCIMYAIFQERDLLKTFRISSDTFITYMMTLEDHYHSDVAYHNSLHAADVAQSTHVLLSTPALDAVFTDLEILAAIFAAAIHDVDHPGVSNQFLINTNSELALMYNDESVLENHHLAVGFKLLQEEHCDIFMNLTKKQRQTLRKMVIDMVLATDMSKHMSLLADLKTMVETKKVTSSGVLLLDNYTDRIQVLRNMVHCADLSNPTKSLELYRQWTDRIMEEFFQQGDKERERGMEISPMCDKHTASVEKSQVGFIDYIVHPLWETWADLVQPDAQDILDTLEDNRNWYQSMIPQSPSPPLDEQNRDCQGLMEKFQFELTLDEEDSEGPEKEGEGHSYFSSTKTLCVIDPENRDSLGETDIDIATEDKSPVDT

[4] = molecular target: 3',5'-cyclic-AMP phosphodiesterase 4D (Homo sapiens, UniProt Q08499); experiment: Inhibition of human recombinant PDE4D
Chain of 3',5'-cyclic-AMP phosphodiesterase 4D (Q08499 whole entry): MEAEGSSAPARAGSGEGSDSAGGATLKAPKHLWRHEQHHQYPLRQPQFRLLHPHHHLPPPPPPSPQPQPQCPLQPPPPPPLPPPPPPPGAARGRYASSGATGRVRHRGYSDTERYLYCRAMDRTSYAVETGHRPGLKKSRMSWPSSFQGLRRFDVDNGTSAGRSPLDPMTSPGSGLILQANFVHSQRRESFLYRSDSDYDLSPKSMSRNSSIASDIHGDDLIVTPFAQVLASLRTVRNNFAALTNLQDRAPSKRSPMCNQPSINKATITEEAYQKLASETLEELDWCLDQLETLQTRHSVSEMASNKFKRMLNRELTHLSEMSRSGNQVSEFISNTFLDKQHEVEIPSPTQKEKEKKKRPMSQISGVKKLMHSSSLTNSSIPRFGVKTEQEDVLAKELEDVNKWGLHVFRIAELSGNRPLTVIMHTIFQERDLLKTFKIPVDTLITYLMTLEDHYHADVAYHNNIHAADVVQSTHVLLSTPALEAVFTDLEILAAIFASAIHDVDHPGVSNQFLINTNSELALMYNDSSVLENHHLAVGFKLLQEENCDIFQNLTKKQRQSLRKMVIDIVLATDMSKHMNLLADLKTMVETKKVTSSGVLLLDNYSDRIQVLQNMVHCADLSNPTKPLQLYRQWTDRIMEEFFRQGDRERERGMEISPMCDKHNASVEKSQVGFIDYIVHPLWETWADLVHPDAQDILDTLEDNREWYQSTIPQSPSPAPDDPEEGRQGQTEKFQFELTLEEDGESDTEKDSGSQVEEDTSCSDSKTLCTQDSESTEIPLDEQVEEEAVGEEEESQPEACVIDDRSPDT

[5] = molecular target: 3',5'-cyclic-AMP phosphodiesterase 4A (Homo sapiens, UniProt P27815); experiment: Inhibition of human recombinant PDE4A
Chain of 3',5'-cyclic-AMP phosphodiesterase 4A (P27815 whole entry): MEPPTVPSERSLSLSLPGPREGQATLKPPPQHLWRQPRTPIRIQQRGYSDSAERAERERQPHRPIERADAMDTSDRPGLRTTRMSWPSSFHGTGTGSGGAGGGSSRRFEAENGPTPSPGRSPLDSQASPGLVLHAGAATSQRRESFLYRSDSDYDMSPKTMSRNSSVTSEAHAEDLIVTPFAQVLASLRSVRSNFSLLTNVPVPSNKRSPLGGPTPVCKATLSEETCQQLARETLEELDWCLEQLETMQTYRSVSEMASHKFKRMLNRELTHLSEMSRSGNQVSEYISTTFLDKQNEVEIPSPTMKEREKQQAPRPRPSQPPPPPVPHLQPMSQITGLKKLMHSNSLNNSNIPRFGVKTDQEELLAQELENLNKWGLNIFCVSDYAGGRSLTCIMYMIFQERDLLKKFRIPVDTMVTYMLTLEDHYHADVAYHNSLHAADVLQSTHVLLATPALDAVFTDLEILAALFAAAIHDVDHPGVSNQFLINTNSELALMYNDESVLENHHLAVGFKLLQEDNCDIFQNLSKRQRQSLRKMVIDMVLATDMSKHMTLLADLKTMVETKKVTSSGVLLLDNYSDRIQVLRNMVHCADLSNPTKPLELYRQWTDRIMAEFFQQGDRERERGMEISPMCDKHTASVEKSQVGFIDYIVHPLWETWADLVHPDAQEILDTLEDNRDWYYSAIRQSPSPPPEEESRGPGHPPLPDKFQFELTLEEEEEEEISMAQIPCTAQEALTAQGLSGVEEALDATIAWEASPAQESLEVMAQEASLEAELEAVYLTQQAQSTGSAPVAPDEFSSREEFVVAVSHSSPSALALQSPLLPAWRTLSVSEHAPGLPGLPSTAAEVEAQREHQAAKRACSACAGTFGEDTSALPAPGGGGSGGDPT

Mus musculus [6] = experiment: Antiinflammatory activity in A/J mouse assessed as inhibition of LPS-induced airway elastance provoked by methacholine at 100 umol/kg, po administered 1 hr prior to LPS-challenge measured after 18 hrs relative to vehicle-treated control; format: functional
PBMC [7] = experiment: Antiinflammatory activity in human PBMC assessed as inhibition of LPS-induced TNFalpha production after 24 hrs by ELISA; format: functional, cell-based
Bos taurus [8] = species: Bos taurus; experiment: Inhibition of bovine PDE5 using […] as substrate at 10 uM
Mus musculus [9] = experiment: Antiinflammatory activity in A/J mouse assessed as inhibition of LPS-induced airway resistance provoked by methacholine at 100 umol/kg, po administered 1 hr prior to LPS-challenge measured after 18 hrs relative to vehicle-treated control; format: functional
PBMC [10] = experiment: Antiinflammatory activity in human PBMC assessed as inhibition of LPS-induced TNFalpha production at 10 uM after 24 hrs by ELISA relative to control; format: functional
Mus musculus [11] = experiment: Antiinflammatory activity in A/J mouse lung assessed as inhibition of LPS-induced TNFalpha production at 100 umol/kg, po administered 1 hr prior to LPS-challenge measured after 18 hrs relative to vehicle-treated control; format: functional
[12] = Inhibition of bovine PDE4 using [3H]cAMP as substrate; parameters: species or system Bos taurus
Mus musculus [13] = experiment: Antiinflammatory activity in A/J mouse assessed as inhibition of neutrophil accumulation in bronchoalveolar space at 100 umol/kg, po administered 1 hr prior to LPS-challenge measured after 18 hrs relative to vehicle-treated control; format: functional; conditions: Lung
[14] = molecular target: cGMP-dependent 3',5'-cyclic phosphodiesterase (Homo sapiens, UniProt O00408); experiment: Inhibition of human PDE2 using [3H]cAMP as substrate at 10 uM
Chain of cGMP-dependent 3',5'-cyclic phosphodiesterase (O00408 whole entry): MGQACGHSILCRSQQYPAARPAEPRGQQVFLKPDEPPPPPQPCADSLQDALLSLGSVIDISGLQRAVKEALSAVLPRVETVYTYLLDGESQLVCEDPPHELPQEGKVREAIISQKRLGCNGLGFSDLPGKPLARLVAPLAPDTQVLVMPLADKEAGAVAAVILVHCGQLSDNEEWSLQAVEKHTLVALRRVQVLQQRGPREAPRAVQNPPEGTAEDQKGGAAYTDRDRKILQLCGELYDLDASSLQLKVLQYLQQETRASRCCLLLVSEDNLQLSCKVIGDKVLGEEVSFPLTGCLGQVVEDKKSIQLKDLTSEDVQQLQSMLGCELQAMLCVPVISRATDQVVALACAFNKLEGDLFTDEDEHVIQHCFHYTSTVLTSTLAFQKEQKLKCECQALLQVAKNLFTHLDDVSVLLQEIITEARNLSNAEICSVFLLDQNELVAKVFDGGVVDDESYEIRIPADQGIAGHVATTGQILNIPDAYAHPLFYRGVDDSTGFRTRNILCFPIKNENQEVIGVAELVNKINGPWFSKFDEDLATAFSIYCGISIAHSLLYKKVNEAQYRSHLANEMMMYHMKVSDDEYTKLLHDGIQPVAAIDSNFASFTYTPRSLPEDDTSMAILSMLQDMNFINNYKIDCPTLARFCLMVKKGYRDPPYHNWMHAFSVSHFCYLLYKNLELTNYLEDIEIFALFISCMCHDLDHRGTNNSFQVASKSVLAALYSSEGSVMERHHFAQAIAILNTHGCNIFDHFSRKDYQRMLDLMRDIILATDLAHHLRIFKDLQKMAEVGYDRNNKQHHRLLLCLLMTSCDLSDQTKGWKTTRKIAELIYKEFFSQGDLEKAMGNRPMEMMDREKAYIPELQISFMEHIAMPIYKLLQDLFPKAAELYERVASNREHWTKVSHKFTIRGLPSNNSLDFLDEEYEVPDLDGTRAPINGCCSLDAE

Mus musculus [15] = experiment: Antiinflammatory activity in A/J mouse lung assessed as inhibition of LPS-induced IL6 production at 100 umol/kg, po administered 1 hr prior to LPS-challenge measured after 18 hrs relative to vehicle-treated control; format: functional
Bos taurus [16] = species: Bos taurus; experiment: Inhibition of bovine PDE1 using [3H]cAMP as substrate at 10 uM
[17] = Inhibition of bovine PDE3 using [3H]cAMP as substrate; parameters: species or system Bos taurus
[18] = Inhibition of PDE6 at 10 uM
Mus musculus [19] = experiment: Antiinflammatory activity in A/J mouse assessed as inhibition of leukocyte accumulation in bronchoalveolar space at 100 umol/kg, po administered 1 hr prior to LPS-challenge measured after 18 hrs relative to vehicle-treated control; format: functional; conditions: Lung
[20] = Inhibition of bovine PDE5 using […] as substrate; parameters: species or system Bos taurus
Mus musculus [21] = experiment: Proemetic activity in A/J mouse assessed as reversal of xylazine/katamine-induced anesthesia at 30 to 200 umol/kg, sc administered 30 mins prior xylazine/ketamine-administration; format: ADME, organism-based; conditions: in vivo, 0.5 h
[22] = Inhibition of PDE6
Bos taurus [23] = species: Bos taurus; experiment: Inhibition of bovine PDE3 using [3H]cAMP as substrate at 10 uM

inhibition (Bos taurus [1]) | IC50 [12] | SMILES | inhibition in vivo at 100 µmol/kg (Mus musculus [6]) | EC50 (PBMC [7]) | inhibition in vivo at 100 µmol/kg (Mus musculus [9]) | inhibition at 10 µM (PBMC [10]) | inhibition in vivo at 100 µmol/kg (Mus musculus [11]) | inhibition in vivo at 100 µmol/kg (Mus musculus [13]) | inhibition in vivo at 100 µmol/kg (Mus musculus [15]) | inhibition in vivo at 100 µmol/kg (Mus musculus [19]) | further results
22.8% | – | COc1ccc(C(=O)N(C)/N=C/c2ccccc2)cc1OC | – | – | – | – | – | – | – | – | –
27% | – | COc1ccc(C(=O)N(C)/N=C/c2ccc(O)cc2)cc1OC | – | – | – | – | – | – | – | – | –
97% | 150 nM | COc1ccc(/C=N/N(C)C(=O)c2ccc(Cl)cc2)cc1OC | 72% | 1030 nM | 33% | 88% | 54% | 54% | 59% | 69% | inhibition (Bos taurus [8]): 27.5%; inhibition [14]: 26.6%; inhibition (Bos taurus [16]): 17.7%; IC50 [17]: 6700 nM; inhibition [18]: 34%
98.3% | 105 nM | COc1ccc(C(=O)N(C)/N=C/c2ccc(OC)c(OC)c2)cc1 | 62% | 1450 nM | 61% | 84% | 51% | 68% | 45% | 81% | IC50 [2]: 505 nM; IC50 [3]: 53 nM; IC50 [4]: 74 nM; inhibition [14]: 35.5%; IC50 [20]: 150 nM; inhibition (Bos taurus [16]): 25.1%; IC50 [5]: 159 nM; IC50 [17]: 6700 nM; inhibition [18]: 35.2%; Activity (Mus musculus [21]): Non-toxic
98.4% | 50 nM | COc1ccc(/C=N/N(C)C(=O)c2ccc(O)cc2)cc1OC | 61% | 520 nM | 36% | 83% | 35% | 60% | 6% | 65% | IC50 [2]: 206 nM; IC50 [22]: 9100 nM; IC50 [3]: 47 nM; inhibition (Bos taurus [8]): 27.9%; IC50 [4]: 31 nM; inhibition [14]: 39.3%; inhibition (Bos taurus [16]): 28.3%; IC50 [5]: 64 nM; IC50 [17]: 11800 nM; Activity (Mus musculus [21]): Non-toxic
19.8% | – | COc1ccc(C(=O)N(C)/N=C/c2ccc3c(c2)OCO3)cc1OC | – | – | – | – | – | – | – | – | –

More lines, now with the values behind:

SMILES | inhibition (Bos taurus [1]) | IC50 [12] | inhibition in vivo at 100 µmol/kg (Mus musculus [6]) | EC50 (PBMC [7]) | inhibition in vivo at 100 µmol/kg (Mus musculus [9]) | inhibition at 10 µM (PBMC [10]) | inhibition in vivo at 100 µmol/kg (Mus musculus [11]) | inhibition in vivo at 100 µmol/kg (Mus musculus [13]) | inhibition in vivo at 100 µmol/kg (Mus musculus [15]) | inhibition in vivo at 100 µmol/kg (Mus musculus [19]) | further results
COc1ccc(C(=O)N/N=C/c2c(C)nc3ccccn23)cc1OC | 7.7% | – | – | – | – | – | – | – | – | – | –
COc1ccc(/C=N/NC(=O)c2c(C)nc3ccccn23)cc1OC | 41.5% | – | – | – | – | – | – | – | – | – | –
Clc1ncnc2ccccc12 | – | – | – | – | – | – | – | – | – | – | IC50 [2]: 3690 nM; IC50 [3]: 231 nM; IC50 [4]: 622 nM; IC50 [5]: 162 nM
COc1ccc(/C=N/NC(=O)c2ccc(Cl)cc2)cc1OC | 7.5% | – | – | – | – | – | – | – | – | – | –
COc1ccc(C(=O)N/N=C/c2ccc(OC)c(OC)c2)cc1 | 9.7% | – | – | – | – | – | – | – | – | – | –
COc1ccc(/C=N/N(C)c2ncnc3ccccc23)cc1OC | 98% | 190 nM | 66% | 1300 nM | 82% | – | 70% | 49% | 86% | 47% | –
COc1ccc(C2=NNC(=O)c3ccccc3C2)cc1OC | 78.8% | 5200 nM | – | – | – | 14% | – | – | – | – | –
COc1ccc(/C=N/NC(=O)c2ccccc2)cc1OC | 13.1% | – | – | – | – | – | – | – | – | – | –
COc1ccc(C(=O)N/N=C/c2ccc(O)cc2)cc1OC | 1.5% | – | – | – | – | – | – | – | – | – | –
COc1ccc(/C=N/N(C)C(=O)c2ccc3c(c2)OCO3)cc1OC | 96.3% | 110 nM | 64% | 540 nM | 56% | 90% | 80% | 67% | 92% | 62% | inhibition (Bos taurus [8]): 5.1%; inhibition [14]: 4%; inhibition (Bos taurus [16]): 0%; inhibition (Bos taurus [23]): 19.4%; inhibition [18]: 0.6%
